{"source": "the RNAGym collection of RNA variant scans (doi:10.1126/science.aae0568)", "parents": {"B1": {"name": "tRNA (parent)", "chain": "GUUCCGUUGGCGUAAUGGUAACGCGUCUCCCUCCUAAGGAGAAGACUGCGGGUUCGAGUCCCGUACGGAACG"}}, "note": "Variants at the floor of the assay were thinned out."}
{"variants_of": "B1", "test": "yeast fitness relative to wild type (ratio to wild type); higher = fitter; tRNA-Arg(CCU), competitive growth, 37 C, YPD", "method_in_brief": "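The tRNA-Arg(CCU) gene variants were made by chemical synthesis with a 3% per-site mutation rate at 69 sites and inserted at the native genomic locus of Saccharomyces cerevisiae. After pooling, the strains were competed in YPD at 37°C for 24 hours in six parallel replicates. Gene amplicons from the start population and each end population were read by 100-nucleotide paired-end sequencing, and Darwinian fitness relative to wild type was taken from genotype frequency changes. Genotypes needed ≥ 100 starting reads, and estimates < 0.5 were set to 0.5.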"}
{"variant": "A45C U47C A57C G68C", "yeast fitness": "≤ 0.5"}
{"variant": "A45G C49G A65C", "yeast fitness": "≤ 0.5"}
{"variant": "A43U A70C", "yeast fitness": 0.898}
{"variant": "A43U A70G", "yeast fitness": 0.937}
{"variant": "A45C C46U U64C", "yeast fitness": 0.79}
{"variant": "A43U A57G", "yeast fitness": 1.01}
{"variant": "A43U A57U", "yeast fitness": 0.761}
{"variant": "G44C A57U U64A G68C", "yeast fitness": "≤ 0.5"}
{"variant": "G44C C61U", "yeast fitness": 0.718}
{"variant": "G44C C61G", "yeast fitness": 0.586}
{"variant": "A43U A69C A70C", "yeast fitness": 0.601}
{"variant": "G44A C49A", "yeast fitness": 0.635}
{"variant": "G44A C49U", "yeast fitness": 1.04}
{"variant": "G44C C62U A69C", "yeast fitness": 0.696}
{"variant": "G44C C55G A69U", "yeast fitness": 0.746}
{"variant": "A43U C62U G63A", "yeast fitness": 0.823}
{"variant": "A43U G48A C60A", "yeast fitness": 0.586}
{"variant": "A43U U64G", "yeast fitness": 0.7}
{"variant": "A43G G63A A69U", "yeast fitness": 0.812}
{"variant": "A43G G51C A69U", "yeast fitness": "≤ 0.5"}
{"variant": "G44A C55U", "yeast fitness": 0.776}
{"variant": "G44A C55A", "yeast fitness": 0.658}
{"variant": "A43G U64C", "yeast fitness": 0.923}
{"variant": "A43G U64A", "yeast fitness": 0.77}
{"variant": "A45C U47G A57G", "yeast fitness": 0.605}
{"variant": "G44A G58U A69C", "yeast fitness": "≤ 0.5"}
{"variant": "A43G G50C U59C", "yeast fitness": "≤ 0.5"}
{"variant": "G44C C62A C66U", "yeast fitness": "≤ 0.5"}
{"variant": "A45G C66U A69C", "yeast fitness": 0.598}
{"variant": "A45C G50A G63C", "yeast fitness": 0.578}
{"variant": "A45G G58C", "yeast fitness": 0.958}
{"variant": "G44C G52A U59C U64G", "yeast fitness": 0.553}
{"variant": "A43G C62U", "yeast fitness": 0.877}
{"variant": "G44C U47C", "yeast fitness": 0.822}
{"variant": "A43U C49A C66U A70U", "yeast fitness": 0.529}
{"variant": "A45C A69G", "yeast fitness": 1.06}
{"variant": "A45C A69C", "yeast fitness": 0.744}
{"variant": "G44A G63A G67C", "yeast fitness": "≤ 0.5"}
{"variant": "A45C G63C U64C", "yeast fitness": "≤ 0.5"}
{"variant": "A43U U53A A69C", "yeast fitness": 0.614}
{"variant": "A43U", "yeast fitness": 0.988}
{"variant": "A43G G48C C66G", "yeast fitness": "≤ 0.5"}
{"variant": "G44A C46A G52A C66U", "yeast fitness": 0.62}
{"variant": "A45C C49A A65U", "yeast fitness": "≤ 0.5"}
{"variant": "A43G G48A", "yeast fitness": 0.933}
{"variant": "A45G U54G", "yeast fitness": 0.563}
{"variant": "A43U C49G G63A A69C", "yeast fitness": "≤ 0.5"}
{"variant": "A45C C46G G56C", "yeast fitness": 0.563}
{"variant": "A43G U53A", "yeast fitness": 0.657}
{"variant": "A45C G50A C60G A65G", "yeast fitness": "≤ 0.5"}
{"variant": "A43U G50C", "yeast fitness": 0.812}
{"variant": "A43U G50A", "yeast fitness": 0.796}
{"variant": "G44A G52A C61A", "yeast fitness": 0.565}
{"variant": "A45C G50A", "yeast fitness": 0.969}
{"variant": "A43G U53C C55U C62U", "yeast fitness": "≤ 0.5"}
{"variant": "G44C G51A G58C U59A", "yeast fitness": "≤ 0.5"}
{"variant": "A45G C60A C62A", "yeast fitness": 0.57}
{"variant": "G44C G52C C66G", "yeast fitness": "≤ 0.5"}
{"variant": "G44A A69C", "yeast fitness": 0.988}
{"variant": "A45C C62G", "yeast fitness": 0.718}
{"variant": "A45C C62A", "yeast fitness": 0.622}
{"variant": "G44A C61U", "yeast fitness": 1.04}
{"variant": "A43G G58A C61G", "yeast fitness": "≤ 0.5"}
{"variant": "A45U A70G", "yeast fitness": 1.09}
{"variant": "A45U A70U", "yeast fitness": 0.925}
{"variant": "G44C A45U", "yeast fitness": 0.905}
{"variant": "G44C A45C", "yeast fitness": 0.97}
{"variant": "A43G U59A", "yeast fitness": 0.797}
{"variant": "A45U A57C", "yeast fitness": 0.617}
{"variant": "A43U C46U", "yeast fitness": 0.952}
{"variant": "A43U U54A A70G", "yeast fitness": "≤ 0.5"}
{"variant": "A45C C49U C55U", "yeast fitness": 0.596}
{"variant": "A45C C49U A70C", "yeast fitness": 0.813}
{"variant": "A45C G48C", "yeast fitness": 0.833}
{"variant": "A43U A45C G67C", "yeast fitness": "≤ 0.5"}
{"variant": "A43U C62U A70C", "yeast fitness": 0.637}
{"variant": "A45G C62U C66A", "yeast fitness": "≤ 0.5"}
{"variant": "A45C C49G", "yeast fitness": 0.721}
{"variant": "A45C C49A", "yeast fitness": 0.603}
{"variant": "A45C C49U", "yeast fitness": 0.978}
{"variant": "G44A A45C G51A", "yeast fitness": "≤ 0.5"}
{"variant": "G44A C46U", "yeast fitness": 0.981}
{"variant": "A45G G58A A69U", "yeast fitness": 0.738}
{"variant": "G44A A45C C49G A69C", "yeast fitness": 0.698}
{"variant": "A45C G48A C62U", "yeast fitness": 0.606}
{"variant": "G44A U59C", "yeast fitness": 0.799}
{"variant": "G44A U59A", "yeast fitness": 0.601}
{"variant": "A45C G63C", "yeast fitness": 0.589}
{"variant": "G44C C55G", "yeast fitness": 0.596}
{"variant": "G44C C55A", "yeast fitness": 0.548}
{"variant": "G44C G63A", "yeast fitness": 0.83}
{"variant": "A45C U47A U53C", "yeast fitness": "≤ 0.5"}
{"variant": "A45C U59C", "yeast fitness": 0.874}
{"variant": "G44C G50C G52A U54G C61G", "yeast fitness": "≤ 0.5"}
{"variant": "G44C A70G", "yeast fitness": 0.954}
{"variant": "A43G G44A C46A", "yeast fitness": 0.976}
{"variant": "A45C A57G", "yeast fitness": 0.858}
{"variant": "A43U G52C C62A", "yeast fitness": "≤ 0.5"}
{"variant": "A45G C46A", "yeast fitness": 0.916}
{"variant": "A45G C46U", "yeast fitness": 0.991}
{"variant": "G44C C62U G63A", "yeast fitness": "≤ 0.5"}
{"variant": "G44C G50A", "yeast fitness": 0.861}
{"variant": "G44A U54A", "yeast fitness": 0.61}
{"variant": "A45U C46G", "yeast fitness": 0.739}
{"variant": "G44A A70C", "yeast fitness": 0.837}
{"variant": "G44A A70U", "yeast fitness": 1.03}
{"variant": "G44A A70G", "yeast fitness": 0.919}
{"variant": "A45G C61A", "yeast fitness": 0.635}
{"variant": "A45G C46A A69U", "yeast fitness": 0.768}
{"variant": "A45G C49U", "yeast fitness": 0.941}
{"variant": "A45G C49G", "yeast fitness": 0.712}
{"variant": "A43U G58U", "yeast fitness": 0.694}
{"variant": "A43G G52C C55A C61A", "yeast fitness": "≤ 0.5"}
{"variant": "A45C G50A C62U A69U", "yeast fitness": 0.561}
{"variant": "A43G G52A A69U A70C", "yeast fitness": "≤ 0.5"}
{"variant": "A43U A65C A69C", "yeast fitness": "≤ 0.5"}
{"variant": "A45G", "yeast fitness": 0.991}
{"variant": "A45C", "yeast fitness": 0.987}
{"variant": "A45U", "yeast fitness": 0.99}
{"variant": "A45C G50C G51C C55U G67C", "yeast fitness": "≤ 0.5"}
{"variant": "A43U G52A A69U", "yeast fitness": "≤ 0.5"}
{"variant": "A45G A57G G63A", "yeast fitness": "≤ 0.5"}
{"variant": "G44C G56A", "yeast fitness": 0.795}
{"variant": "A45C G68U", "yeast fitness": 0.739}
{"variant": "A45C G68A", "yeast fitness": 0.838}
{"variant": "G44C C49U U59G", "yeast fitness": "≤ 0.5"}
{"variant": "A43G G58A", "yeast fitness": 0.969}
{"variant": "A45C C62G A65C", "yeast fitness": 0.554}
{"variant": "A43U C61A A65U", "yeast fitness": "≤ 0.5"}
{"variant": "A43G G48A G50A G51A C62U", "yeast fitness": "≤ 0.5"}
{"variant": "A45G G63A", "yeast fitness": 0.747}
{"variant": "A45G G63U", "yeast fitness": 0.732}
{"variant": "A43G U53A U54C", "yeast fitness": "≤ 0.5"}
{"variant": "G44A G68C", "yeast fitness": 0.764}
{"variant": "G44A G68U", "yeast fitness": 0.696}
{"variant": "A43G G51A C61U C62G", "yeast fitness": "≤ 0.5"}
{"variant": "A45C A70G", "yeast fitness": 0.957}
{"variant": "G44A C60U G67C", "yeast fitness": 0.545}
{"variant": "G44A C60U", "yeast fitness": 0.798}
{"variant": "G44A C60A", "yeast fitness": 0.585}
{"variant": "A45C G48A C55A", "yeast fitness": 0.544}
{"variant": "A45G C46U G50C", "yeast fitness": "≤ 0.5"}
{"variant": "A43G G63C G68A", "yeast fitness": "≤ 0.5"}
{"variant": "G44A A45U C62G", "yeast fitness": "≤ 0.5"}
{"variant": "A43U C46U A69U", "yeast fitness": 0.807}
{"variant": "G44A A45C C49G", "yeast fitness": 0.983}
{"variant": "A43U U59G", "yeast fitness": 0.81}
{"variant": "A43G G51A G58A", "yeast fitness": 0.58}
{"variant": "A43U C55G", "yeast fitness": 0.537}
{"variant": "A43U C46U C49U", "yeast fitness": 0.731}
{"variant": "A43U C46G A57G U64A A70G", "yeast fitness": "≤ 0.5"}
{"variant": "G44C G67A", "yeast fitness": 0.722}
{"variant": "G44C G67U", "yeast fitness": 0.855}
{"variant": "A45C C55G C61U", "yeast fitness": "≤ 0.5"}
{"variant": "A45C C55U A69U", "yeast fitness": 0.753}
{"variant": "A45C C55A", "yeast fitness": 0.562}
{"variant": "A45C C46G", "yeast fitness": 1.01}
{"variant": "A45C C46A", "yeast fitness": 0.991}
{"variant": "A45C G63C C66U", "yeast fitness": "≤ 0.5"}
{"variant": "A43U C46A G63A", "yeast fitness": 0.689}
{"variant": "A43G G52C U53C G63C", "yeast fitness": 0.604}
{"variant": "G44C C49G", "yeast fitness": 0.741}
{"variant": "G44C C49A", "yeast fitness": 0.625}
{"variant": "G44C C49U", "yeast fitness": 0.783}
{"variant": "A45C C61G", "yeast fitness": 0.591}
{"variant": "A43U C60A", "yeast fitness": 0.59}
{"variant": "A45C U54C C66U", "yeast fitness": 0.606}
